Measured values taken from article PMC3517154 (ChemMedChem, 2011).

Legend:
[1] = target: T1, PPARγ (Homo sapiens, UniProt P37231); test: Cell-based PPARγ transactivation assay; conditions: for Maximal efficacy: compared to the reference full agonist (2, MRL20); for EC50: read-out: Cell-based EC50, Cos-1 cells, 3xPPRE luciferase reporter, full-length PPARγ, 24 h, dose-response
T1 sequence (P37231 1-505): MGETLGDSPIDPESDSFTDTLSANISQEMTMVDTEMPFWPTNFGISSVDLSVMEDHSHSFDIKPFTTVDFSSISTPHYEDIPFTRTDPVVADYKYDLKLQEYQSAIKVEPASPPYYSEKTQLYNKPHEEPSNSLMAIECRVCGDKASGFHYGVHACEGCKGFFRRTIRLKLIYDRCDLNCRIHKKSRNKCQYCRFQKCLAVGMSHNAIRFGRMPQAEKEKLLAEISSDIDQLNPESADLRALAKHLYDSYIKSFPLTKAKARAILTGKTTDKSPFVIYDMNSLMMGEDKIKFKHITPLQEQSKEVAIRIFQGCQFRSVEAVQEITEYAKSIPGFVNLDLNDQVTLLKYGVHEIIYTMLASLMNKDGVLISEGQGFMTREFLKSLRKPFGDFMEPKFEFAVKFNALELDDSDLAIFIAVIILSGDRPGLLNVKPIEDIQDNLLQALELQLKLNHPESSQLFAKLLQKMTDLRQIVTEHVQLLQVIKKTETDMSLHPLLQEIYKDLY
In short: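 Cos-1 cells, trypsinized, bulk reverse-transfected 24 h (FuGene6, lipid:DNA 3:1; DMEM + 10% FBS) with 1.5 μg 3xPPRE luciferase reporter plus 1.5 μg full-length PPARγ (pSport6). Replated at 10,000 cells/well, 4 h at 37°C, 5% CO2. Ten-point serial dilution, 5 μM – 200 pM, in triplicate, then 24 h. One-step luciferase reagent, luminescence read. Activity taken as fold over DMSO. Partial and full agonist controls, DMSO negative. EC50 from curve fit.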

[2] = target: T2, PPARγ LBD (Homo sapiens, UniProt P37231); test: Fluorescence polarization; assay type: binding; conditions: read-out: FP Assay IC50; recombinant PPARγ LBD, 5 nM Fluoromone Green ligand, 25°C, 2 hours
T2 sequence (P37231 238-503 limits assumed): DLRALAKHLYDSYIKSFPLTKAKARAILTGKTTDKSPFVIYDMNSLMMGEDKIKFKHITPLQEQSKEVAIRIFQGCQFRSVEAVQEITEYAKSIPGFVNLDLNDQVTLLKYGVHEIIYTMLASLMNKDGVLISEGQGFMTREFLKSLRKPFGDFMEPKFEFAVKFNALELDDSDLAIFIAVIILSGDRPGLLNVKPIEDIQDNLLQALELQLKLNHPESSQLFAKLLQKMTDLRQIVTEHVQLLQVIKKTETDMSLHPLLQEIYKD
In short: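 Competitive FP binding run per kit instructions. 20 ng recombinant PPARγ LBD plus 5 nM Fluoromone Green probe, mixed with an equal volume of screening buffer holding DMSO or test compound. Incubated 2 h at 25°C. Polarization read at 485 nm excitation and 535 nm emission. Rosiglitazone used as positive competitor. IC50 from dose-response curve fit.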

SMILES | Maximal efficacy [1] | EC50 [1] | IC50 [2]
COc1ccc(-c2nn(-c3ccccc3)cc2/C=C2/SC(=S)N(CCC(=O)O)C2=O)c(C)c1 [Compound 3] | 44.41% | 283 nM | 152 nM
CCn1cnc2c1c(=O)n(Cc1cccc([N+](=O)[O-])c1)c(=O)n2Cc1ccccc1 [Compound 4] | 64.11% | 181 nM | 173 nM
CC(=O)N1N=C(c2ccccc2)CC1c1cn(Cc2ccccc2)c2ccccc12 (stereo not drawn) [Compound 5] | 44.71% | 1200 nM | 2000 nM
CCOc1ccc2nc(N3C(=O)C(O)=C(C(=O)c4ccco4)C3c3ccco3)sc2c1 (stereo not drawn) [Compound 6] | 37.04% | 1200 nM | 3000 nM
COc1ccc2nc(N3C(=O)C(O)=C(C(=O)c4ccco4)C3c3ccc(C)o3)sc2c1 (stereo not drawn) [Compound 7] | 41.14% | 5000 nM | 5000 nM
Cc1ccc2nc(N3C(=O)C(O)=C(C(=O)c4ccc(C)o4)C3c3ccco3)sc2c1 (stereo not drawn) [Compound 8] | 45.76% | 18000 nM | 22000 nM
